Experimental data pooled from the literature.
Compare with care: the assays were run in different laboratories.
Organism: Acinetobacter baumannii
Observed: microbial growth

| SMILES | method | strain | time | MIC |
| --- | --- | --- | --- | --- |
| CCCCCCC#Cc1cncc(-c2nnc(SCc3cc([N+](=O)[O-])cc([N+](=O)[O-])c3)n2C2CCNCC2)c1 | broth dilution | ATCC17978 |  | 64 µg/mL |
| Nc1nc(-c2ccc3nc(-c4cc(C(F)(F)F)cc(C(F)(F)F)c4)[nH]c3c2)c[nH]1 | broth dilution | AB5075 |  | 50 µM |
| [H]/N=C(\N/C(=N/[H])NCCCCCCNC(=N)NC(=N)Nc1ccc(Cl)cc1)Nc1ccc(Cl)cc1 |  | ATCC17978 |  | 8 µM |
| CC1(C)S[C@@H]2[C@H](NC(=O)[C@H](N)c3ccccc3)C(=O)N2[C@H]1C(=O)O | broth dilution | ATCCBAA1605 |  | > 64 µg/mL |
| CCCCCCC#Cc1cncc(-c2nnc(SCc3ccc([N+](=O)[O-])o3)n2CCCN)c1 | broth dilution | ATCC17978 |  | 32 µg/mL |
| CCCCCCCCN=c1ccn(CCCCCCCCCCn2ccc(=NCCCCCCCC)cc2)cc1 |  | ATCC17978 |  | 1 µM |
| C[C@@H](O)[C@H]1C(=O)N2C(C(=O)O)=C(S[C@@H]3CN[C@H](C(=O)N(C)C)C3)[C@H](C)[C@H]12 | broth dilution | ATCC19606 |  | 0.5 µg/mL |
| CCCCCCC#Cc1cncc(-c2nnc(SCc3cc([N+](=O)[O-])cc([N+](=O)[O-])c3)n2CCOC2OC(CN)C(O)C2O)c1 (stereo not shown) | broth dilution | ATCC17978 |  | 64 µg/mL |
| N[C@@H](Cc1c[nH]c2ccc(Cl)cc12)C(=O)O |  | ATCC17978 | 18 h | > 200 µM |
| CNC(C)C1CCC(N)C(OC2C(N)CC(N)C(OC3OCC(C)(O)C(NC)C3O)C2O)O1 (stereo not shown) | broth dilution | ATCCBAA1605 |  | > 64 µg/mL |
